# Published values of several laboratories.
# Compare with care: the assays were run in different laboratories.
# MAK: Serine/threonine-protein kinase MAK (MAK, Homo sapiens, UniProt P20794)
# PDE4D: 3',5'-cyclic-AMP phosphodiesterase 4D (PDE4D, Homo sapiens, UniProt Q08499)
# MTNR1B: Melatonin receptor type 1B (MTNR1B, Homo sapiens, UniProt P49286)
SMILES,target,assay,test system,setting,endpoint,value
Nc1ncc(-c2nc(N3CCOCC3)nc(N3CCOCC3)n2)c(C(F)F)n1,MAK,"binding, competition with immobilised ligand",,10 µM,remaining binding,100%
CC(=O)O[C@H]1C[C@H]2[C@@H]([C@H](OC(C)=O)C[C@@H]3CC(NCCCNc4ccnc5cc(Cl)ccc45)CC[C@@]32C)[C@@H]2CC[C@H]([C@H](C)CCCNCCCNc3ccnc4cc(Cl)ccc34)[C@@]12C (mixture of isomers),"Botulinum neurotoxin type A, protease (Clostridium botulinum, UniProt P0DPI0)","enzyme activity, inhibitor",,10 µM,inhibition,99%
CN[C@@H](C)[C@H](O)c1ccccc1,PDE4D,"enzyme activity, inhibitor, radiometric",,50 µM,inhibition,-7.03%
O=C1C[C@@H]2OCC=C3CN4CC[C@]56c7ccccc7N1[C@H]5[C@H]2[C@H]3C[C@H]46,"Cyclin-dependent kinase 7, with cyclin H (CDK7, Homo sapiens, UniProt P50613)","enzyme activity, inhibitor, ADP detection",,10 µM,inhibition,38.1%
COc1ncccc1-c1cnn2ccc(N3CCN(C(=O)OC(C)C)CC3)nc12,"Non-receptor tyrosine-protein kinase TNK1 (TNK1, Homo sapiens, UniProt Q13470)","binding, competition with immobilised ligand",,1 µM,remaining binding,100%
Cc1nn(C)cc1-c1nc2c(N3CCN(Cc4ccc(Cl)cc4)CC3)c(Cl)cnc2[nH]1,MAK,"binding, competition with immobilised ligand",,1 µM,remaining binding,85%
COc1ccc2[nH]cc(CCNC(=O)CI)c2c1,MTNR1B,"cAMP, agonist, TR-FRET",CHO-K1,20 min,Emax,103%
O=C(O)c1cc(O)c2c(c1)C(=O)c1cccc(O)c1C2=O,PDE4D,"enzyme activity, inhibitor, radiometric",,50 µM,inhibition,9.01%
CN[C@]1(c2ccccc2Cl)CCCCC1=O,"Mitogen-activated protein kinase 1 (MAPK1, Homo sapiens, UniProt P28482)","enzyme activity, inhibitor",,30 µM,inhibition,-3%
COc1ccc2cccc(C(CO)CNC(=O)CF)c2c1 (stereo not shown),MTNR1B,"cAMP, agonist, TR-FRET",CHO-K1,20 min,Emax,93%
